IC50 data for five compounds are collected here from ChEMBL document CHEMBL1150166, “Cytotoxic 3,20-epoxy-ent-kaurane diterpenoids from Isodon eriocalyx var. laxiflora” (J Nat Prod, 2002).

Converted amounts (≈) assume the structure as drawn.

One assay deals with T-24. Briefly: Cytotoxicity against human T24 cells after 72 hrs by SRB assay. The note with it: T-24, 72 h.
The subject of a further assay is K562. In words: Cytotoxicity against human K562 cells after 48 hrs by MTT assay. The format is functional, cell-based. The note with it: K562, 48 h. The method, boiled down:
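Log-phase K562 cells (5 × 10⁴ cells/mL) were exposed in quadruplicate to 10⁻⁴ to 10⁻⁸ g/L drug for 48 h at 37 °C under 5% CO₂. MTT (5 mg/mL) was then added for 4 h, and formazan was dissolved in 10% SDS/5% isobutanol/HCl for 12 h at room temperature. OD was read at 570 and 630 nm. Controls were saline or DMSO, with cisplatin as the positive control.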

For another assay, the system named is A549. In words: Cytotoxicity against human A549 cells after 72 hrs by SRB assay. To be noted: A549, 72 h.

As for `C=C1C(=O)[C@]23C[C@H]1CC[C@H]2[C@]12CO[C@H](CC1=O)C(C)(C)[C@H]2[C@H](O)C3=O` [LAXIFLORIN J], the results for the IC50 in the assay on T-24, with K562 and with A549 were 0.314 mg/L (≈ 0.912 µM), 0.473 mg/L (≈ 1.37 µM) and 49.1 mg/L (≈ 142 µM), respectively.
`CC1(C)[C@H]2[C@H](O)C(=O)[C@@]34C[C@@H](CC[C@H]3[C@@]23CO[C@@H]1CC3=O)[C@@H](CO)C4=O` [LAXIFLORIN K]: the IC50 was determined as 1750 mg/L (≈ 4840 µM) with T-24 and 11.9 mg/L (≈ 32.8 µM) with K562.
In the case of `C=C1[C@@H](OC(C)=O)[C@]23C[C@@]1(O)CC[C@H]2[C@]12CO[C@H](CC1=O)C(C)(C)[C@H]2[C@H](O)C3=O` [LAXIFLORIN M], the IC50 with K562 stood at 219 mg/L (≈ 541 µM).
Turning to `C=C1[C@@H]2CC[C@@H]3[C@](C2)(C(=O)[C@@H](O)[C@@H]2C(C)(C)[C@H]4CC(=O)[C@@]32CO4)[C@@H]1O` [LAXILORIN L], the half-maximal inhibitory concentration (IC50) in the assay with T-24 stood at 5.16 mg/L (≈ 14.9 µM); with K562, 1.13 mg/L (≈ 3.25 µM); in the assay on A549 it was 24.7 mg/L (≈ 71.2 µM).
The matching figures for `C=C1C(=O)[C@]23C[C@H]1CC[C@H]2[C@]12CO[C@H](CC1=O)C(C)(C)C2=C(O)C3=O` [MAOECRYSTAL P]: 0.0512 mg/L (≈ 0.15 µM), 0.132 mg/L (≈ 0.386 µM) and 69.5 mg/L (≈ 203 µM).
